A1 apoptosis 2 – compounds inhibiting A1, read as caspase activation. caspase activation, % (no concentration beside the values). MEF A1-2A-BIM cells, caspase-Glo luminescence, 3 h; percent of clofoctol response, DMSO zero. 24,000 tested, under 10 active; in the data active = caspase activation above about 5.9%; inconclusive = no clear call, values can overlap the other calls; inactive = below about 2.2%
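Test system – A1-2A-BIM-expressing MEF cells · Input – 2500 cells/well · Medium – RPMI-1640 growth medium with 10% FBS · Compound dosing – 50 nL pinned compound · Timing – 3 h compound exposure at 37 °C · Technique – Caspase-Glo luminescence (DEVD substrate) · Evaluation – Caspase-3/7 activity from luminescence increase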
T cruzi intra – inhibitors of intracellular Trypanosoma cruzi; activity score (inhibition), % at 5.01 µM; AID 651903; 22,000 tested, 4.9% active; intracellular Trypanosoma cruzi in host cells, plate reader; in the data active = activity score above about 55%; inconclusive = no clear call, values can overlap the other calls;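 also: parasites and compound incubated about four days before reading; 0% = median of neutral control wells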
INS-1E ATP HTS – INS-1E beta cell protection from cytokine death; 20,000 tested, 0.1% active; INS-1E cytokine-induced death, ATP luminescence, 48 h; normalised: neutral wells 0, positive control 100; protection from cytokine-induced ATP loss, % at 10 µM;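 active = mean replicate protection from cytokine-induced ATP loss at least 50% and at least 75% of replicates each reaching 50%; inconclusive = meets only one of the two criteria, mean or replicate share; inactive = fails both the mean and replicate share criteria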
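Assay system: INS-1E rat cells / Quantity: 8000 cells per well / Medium: RPMI without phenol red, 5% FBS / Probe or stimulus: three-cytokine cocktail (IFN-γ, TNF-α, IL-1β) / Dosing: one compound concentration, pin transfer / Timing: 48 h co-treatment, 10 min post-lysis read / Technique: CellTiter-Glo luminescence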
* = called active by the depositor; ? = inconclusive; . = not tested or not shown. Shown is part of a subset that was picked to be rich in hits.

SMILES | A1 apoptosis 2 | T cruzi intra | INS-1E ATP HTS
COc1ccc(S(=O)(=O)N(C)C[C@@H]2Oc3c(NC(=O)c4ccc(-c5nccs5)cc4)cccc3C(=O)N([C@H](C)CO)C[C@@H]2C)cc1 | 0.8 | 73.7* | -15.6
C[C@H](CO)N1C[C@H](C)[C@@H](CN(C)Cc2ccc(-c3ccccc3)cc2)Oc2c(NC(=O)C3CC3)cccc2C1=O | . | 69.1* | -52.7
C[C@@H]1CN([C@H](C)CO)C(=O)c2cccc(NC(=O)Nc3ccc4c(c3)OCO4)c2O[C@@H]1CN(C)Cc1ccc(Cl)c(Cl)c1 | . | -0.6 | -20.6
COC(=O)CCCCCCC(=O)N/N=C/[C@H](O)[C@@H](O)[C@H](O)[C@H](O)CO[C@H]1O[C@H](CO)[C@H](O)[C@H](O)[C@H]1O | 1.1 | -12.4 | -7.2
C[C@@H]1CN([C@H](C)CO)C(=O)Cc2cc(NS(=O)(=O)c3ccc(F)cc3)ccc2O[C@H]1CN(C)Cc1ccc(-c2ccccc2)cc1 | . | 62.1* | -13.2
C[C@@H]1CN([C@@H](C)CO)C(=O)c2cc(NC(=O)Nc3ccc4c(c3)OCO4)ccc2O[C@H]1CN(C)CC1CCCCC1 | -1.5 | -0.8 | -0.2
COc1cc(Br)cc(/C=N/NC(=O)c2ccc(C(=O)NO)cc2)c1O | -2.9 | -10.1 | 31.9
C[C@H](CO)N1C[C@H](C)[C@H](CN(C)S(=O)(=O)c2ccc(F)cc2)Oc2c(NC(=O)CCCCCC(=O)Nc3ccccc3N)cccc2C1=O | . | 63.4* | 7.2
C[C@@H]1CN([C@H](C)CO)C(=O)c2cccc(NC(=O)c3nc4ccccc4s3)c2O[C@H]1CN(C)Cc1ccc(-c2ccccc2)cc1 | -1.5 | 46.5 | -20.4
COC(=O)CCCCCCC(=O)N/N=C/c1ccc(CO)o1 | -0.2 | 2.6 | 1.5
O=C(N1CCCCC1)[C@@]1(Cc2ccccc2)N=C(c2ccc(OCCCO)cc2)O[C@H]1c1ccccc1 | -0.5 | . | .
Cc1ccc(S(=O)(=O)Nc2ccc3c(c2)CC(=O)N([C@@H](C)CO)C[C@@H](C)[C@@H](CN(C)S(=O)(=O)c2ccc(Cl)cc2)O3)cc1 | 0.3 | 62.4* | 1.1
C[C@@H]1CN([C@H](C)CO)C(=O)c2cccc(NC(=O)CCCCCC(=O)Nc3ccccc3N)c2O[C@@H]1CN(C)Cc1ccc(-c2ccccc2)cc1 | -0.3 | ? | 6.9
C[C@H](CO)N1C[C@H](C)[C@H](CN(C)Cc2ccccc2)Oc2c(NC(=O)c3nc4ccccc4s3)cccc2C1=O | 0.5 | 49.4 | -26.5
C[C@H](CO)N1C[C@H](C)[C@H](CN(C)Cc2cccc(C(F)(F)F)c2)Oc2ncc(-c3ccccc3)cc2C1=O | . | 42.5 | .
C[C@H]1CN([C@@H](C)CO)C(=O)c2cccc(NC(=O)c3nc4ccccc4s3)c2O[C@H]1CN(C)Cc1ccc(C(F)(F)F)cc1 | 0.9 | 48.7 | -48.5
C[C@@H]1CCCCO[C@H](CN(C)S(=O)(=O)c2ccc(Cl)cc2)[C@H](C)CN([C@@H](C)CO)C(=O)c2cc(NC(=O)Nc3ccc(C(F)(F)F)cc3)ccc2O1 | 0.3 | . | .
C[C@@H]1CN([C@H](C)CO)C(=O)Cc2cc(NC(=O)Cc3cn(C)c4ccccc34)ccc2O[C@H]1CN(C)Cc1ccc(-c2ccccc2)cc1 | -0.4 | 64.3* | -2.7
C[C@H]1CN([C@@H](C)CO)C(=O)c2cccc(NC(=O)c3ccc(-c4nccs4)cc3)c2O[C@H]1CN(C)Cc1ccc(-c2ccccc2)cc1 | . | 66.0* | -48.8
Cc1ccc(S(=O)(=O)N(C)C[C@H]2Oc3c(NC(=O)c4ccc(-c5nccs5)cc4)cccc3C(=O)N([C@@H](C)CO)C[C@H]2C)cc1 | . | 26.4 | 0.1
C[C@H](CO)N1C[C@H](C)[C@@H](CN(C)Cc2ccc(C(F)(F)F)cc2)Oc2ccc(NS(=O)(=O)c3ccc(F)cc3)cc2C1=O | . | 60.9* | .
C[C@@H]1CN([C@@H](C)CO)C(=O)c2cccc(NS(=O)(=O)c3ccc(F)cc3)c2O[C@@H]1CN(C)Cc1ccc(Oc2ccccc2)cc1 | . | 47.8 | -36.1
C[C@H]1CN([C@@H](C)CO)C(=O)Cc2cc(NC(=O)Nc3ccc(F)cc3)ccc2O[C@H]1CN(C)CC1CCCCC1 | . | -5.2 | -3.0
COc1ccc(S(=O)(=O)Nc2ccc3c(c2)CC(=O)N([C@H](C)CO)C[C@@H](C)[C@H](CN(C)S(=O)(=O)c2ccc(Cl)cc2)O3)cc1 | . | -7.9 | -1.1
COc1ccc(S(=O)(=O)Nc2ccc3c(c2)CC(=O)N([C@@H](C)CO)C[C@H](C)[C@@H](CN(C)S(=O)(=O)c2ccc(OC)cc2)O3)cc1 | 0.6 | 9.0 | 0.7
COC(=O)C(CC#Cc1ccc2c(c1)[C@]1(C(=O)N2)[C@H](C(N)=O)[C@H]2C(=O)O[C@H](c3ccccc3)[C@H](c3ccccc3)N2[C@@H]1c1ccc(O)cc1)C(=O)OC | 0.0 | . | .
